Xi reactivation = reactivates the inactive X chromosome in mouse fibroblasts | XiGFP mouse fibroblasts, % GFP-positive cells imaging, 3 d; cells co-treated with 5-aza-dC sensitizer; scaled so ellipticine positive control = 100% | activation, % at 7.58 µM | 360,000 compounds, 0.055% hits | AID 743238;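 active = mean normalized replicate activation at least 10% and every replicate at or above 10%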;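 note: 0% = median of on-plate neutral control wells and 100% = ellipticine 6 µM median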
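System: 68-5-11 XiGFP fibroblast line | Buffer or medium: DMEM containing 5-aza-dC | Compound: Single point | Times: Compounds 3 days, fix/stain 15 min at room temperature | Benchmarks: Positive control ellipticine, 6 µM final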
Rin1-Abl PPI inh = human Rin1-Abl interaction inhibition. inhibition, % at 7.35 µM. 360,000 compounds, 0.4% hits. TR-FRET Rin1/Abl binding, biochemical. AID 588664; in the data active = inhibition above about 5%, passing the limit was not always enough
ABHD5 PLIN5 PPI = blocks binding of human ABHD5 to perilipin-5; Q00G26+Q8WTS1; 360,000 compounds, 0.78% hits; AID 602281; inhibition, % at 4 µM; Split G. princeps luciferase complementation, luminescence, 4 h;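 active = inhibition above the mean inhibition across every tested compound plus 3 SD, cut at about 22% in these data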;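 note: 0% = DMSO only wells and the 100% control is not disclosed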
NadD block = inhibitors of Staphylococcus aureus NadD. inhibition, % at 20 µM. AID 602399. purified NadD enzyme, colorimetric absorbance read-out. 360,000 compounds, 0.78% hits; in the data active = inhibition above about 26%
Rpn11 block = inhibitors of human proteasome Rpn11; human 26S proteasome, Ub4-pepOG fluorescence polarization; 20S core pre-blocked with epoxomicin; 360,000 compounds, 0.59% hits; inhibition, % at 20 µM;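 active = inhibition at 20 µM, scaled to each plate's controls, above about 33%, limit read from the data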
* hit, by the source's call; x = no result given. A selection: hits, their analogues and other compounds. The true share with any hit is near 1.9%.

SMILES | Xi reactivation | Rin1-Abl PPI inh | ABHD5 PLIN5 PPI | NadD block | Rpn11 block
Cc1ccc(NC(=O)c2ccccc2O)cc1 | x | 0 | -4 | -1 | -2
COc1cccc(CNC(=O)c2cc(S(=O)(=O)N3CCOCC3)cn2C)c1 | 23* | 2 | 4 | -4 | 0
Oc1ccc(CNc2ccccc2F)c2cccnc12 | 0 | -5 | -3 | 0 | 7
COC(=O)c1ccc(CCc2cc(O)ccc2O)cc1 | x | 5 | 42* | 6 | 23
Cc1ccc(Cl)cc1N1CCN(C(=O)Cn2ccc3ccccc3c2=O)CC1 | x | -2 | -4 | -7 | 7
Cc1ccc(-c2csc(NC(=O)c3cccc(N4C(=O)CCC4=O)c3)n2)o1 | x | 0 | 22* | -2 | -3
O=C(CNCCO)N1CCc2ccccc21 | x | 2 | -4 | -1 | -1
CCCNC(=O)N[C@H]1CC[C@@H](CC(=O)NC2CCCCC2)O[C@@H]1CO | 0 | x | x | x | x
Cc1ccc(S(=O)(=O)Nc2nc3ccccc3nc2NCc2ccco2)cc1 | x | 1 | 25* | 6 | -55
COc1ccc(NC(=O)Nc2ccc3c(c2)CC(=O)N([C@H](C)CO)C[C@H](C)[C@@H](CN(C)S(=O)(=O)c2ccc(F)cc2)O3)cc1 | 15* | x | x | x | x
O=[N+]([O-])c1ccc(C2=NN(c3ccccc3)C(c3ccco3)C2)cc1 (stereo not drawn) | 86* | 1 | 9 | 3 | x
Cc1ccc(NC(=O)Cn2c(O)c(N=NC(=O)c3ccncc3)c3ccccc32)cc1 | x | -1 | -6 | 17 | -3
COc1cccc(/C=N/NC(=O)NC23CC4CC(CC(C4)C2)C3)c1O | x | 8.1* | -6 | 0 | -5
O=c1c2ccccc2sn1-c1ccc(F)cc1 | 0 | 4 | 71* | 9 | -5
COc1cc(/C=C2\CC/C(=C\c3ccc(OCCO)c(OC)c3)C2=O)ccc1OCCO | 0 | -10 | 22 | -8 | x
Cc1nn(-c2ccccc2)c(N2CCCC2)c1/C=N/NC(=O)c1cc2ccccc2cc1O | 1 | -2 | 1 | 39* | x
CCc1nnc(NC(=O)CSc2nnc3scc(-c4ccc(C)cc4)n23)s1 | x | 3 | -4 | -3 | 1
CCCCC(CC)CN=C(N)NC(N)=NCCCCCCN=C(N)NC(N)=NCC(CC)CCCC (stereo not drawn) | x | 9 | 16 | 15 | 102*
Cc1c(N=C/C=C2\N(C)c3ccccc3C2(C)C)c(=O)n(-c2ccccc2)n1C | x | -1 | 0 | -5 | 4
CCOC(=O)c1c(NC(=O)C(C)OC(=O)C2=COCCO2)sc2c1CCCC2 (stereo not drawn) | x | 0 | -3 | -5 | 3
CCCCCCCCCCC[N+](C)(C)CC/C=C1/c2ccccc2Sc2ccc(Cl)cc21 | x | -2 | 8 | 16 | 33
O=C1CSC(=S)N1/N=C/c1ccc(O)c(O)c1O | x | 30* | 2 | 8 | x
O=[N+]([O-])c1cc(CN2CCCC2)c2cccnc2c1O | x | 52* | 8 | 74* | -4
O=C(COC(=O)Cc1n[nH]c(=O)c2ccccc12)Nc1ccc(Cl)cc1F | 0 | 4 | -1 | -4 | -1
COc1ccccc1NC(=O)c1sc2nc(-c3ccco3)ccc2c1N | x | -3 | 5 | 24 | 42*
SMILES | Xi reactivation | Rin1-Abl PPI inh | ABHD5 PLIN5 PPI | NadD block | Rpn11 block
CC1=Nc2ccccc2/C1=C/c1sc(=N)n(-c2nccs2)c1O | x | 0 | 16 | 7 | 89*
Cc1cc2oc(=O)cc(CN3CCN(c4ccccc4)CC3)c2cc1Cl | 0 | 4 | 2 | 5 | 4
CCOC(=O)c1cnc[nH]c1=O | 0 | 6 | 22* | 0 | -3
CCC(=O)N[C@H]1CC[C@H](CC(=O)NCC2CC2)O[C@H]1CO | 0 | x | x | x | x
Cc1ccc2c(c1)/C(=C/c1ccccc1)C(=O)N2 | 0 | -3 | 23* | -5 | -5
O=C(NCC1CCCCC1)[C@H]1[C@H](CO)[C@H]2Cn3c(cccc3=O)[C@@H]1N2CCc1ccccc1 | 0 | x | x | x | x
C/C(CC(=O)NC1CCCC1)=N\NC(=O)Cc1cccs1 | x | 1 | 63* | -3 | 2
O=[N+]([O-])c1ccccc1/C=C/C=N/n1c(-c2ccco2)n[nH]c1=S | 0 | -1 | 5 | 7 | 0
COc1ccc(OC)c(Nc2nc(-c3sc(N)nc3C)cs2)c1 | x | -1 | -21 | 32* | 17
Cc1ccc(C(=O)/C=C/C(=O)c2ccc(C)cc2)cc1 | 0 | 1 | 23* | -1 | 0
Cc1occc1-c1nnc(SCC(=O)NCc2ccco2)n1CC(C)C | x | 2 | 23* | 7 | 0
CC[C@]12c3[nH]c4ccc(Cl)cc4c3CCN1C(=O)[C@@H](CC(=O)NCc1cccc(C(F)(F)F)c1)C[C@@H]2C(=O)N1CCN(C(=O)c2ccco2)CC1 | 0 | 4 | 6 | 5 | 4
CC(C)C[C@@H](CN1CCC[C@@H]1CN1C(=S)NC[C@@H]1Cc1ccc(O)cc1)N1C[C@H](Cc2ccc(O)cc2)N(CC2CCCCC2)C1=S | 0 | 5 | 14 | 42* | 4
Cc1nc(NC(=O)c2ccccc2)sc1-c1csc(NCc2ccco2)n1 | x | -2 | -3 | 47* | 45*
CCN1CCN(CCNC(=O)c2ccc(/C=C3/Sc4ccccc4N(Cc4cccc(Cl)c4)C3=O)cc2)CC1 | 0 | 0 | 22* | -1 | 6
COCC(=O)Nc1ccc([N+](=O)[O-])cc1C | 0 | -5 | -3 | -4 | -7
Cc1ccc(/C(=N/Nc2nc3ccccc3s2)C2=C(O)c3ccccc3C2=O)cc1 | 0 | 0 | -25 | 34* | 9
Nc1ccc2c3c(cccc13)-c1ccccc1-2 | 117* | 2 | -15 | 4 | -138
Nc1[nH]n2c(=O)cc(-c3ccccc3)nc2c1N=Nc1ccccc1 | x | -1 | -9 | 31* | -6
C=C1CC2(OC1=O)c1ccccc1CCc1ccccc12 | 0 | -1 | 60* | -4 | 5
COc1ccc(CN(C)C[C@@H]2OCCCC[C@@H](C)Oc3ccc(NS(C)(=O)=O)cc3C(=O)N([C@H](C)CO)C[C@H]2C)cc1 | -1 | x | x | x | x
N#Cc1c(Sc2ncc(C(F)(F)F)cc2Cl)nsc1C/C=N\OCc1ccccc1Br | x | 3 | -4 | 46* | x
C[C@@H]1CCCCO[C@H](CN(C)C(=O)Nc2ccc(C(F)(F)F)cc2)[C@H](C)CN([C@H](C)CO)C(=O)c2cc(NC(=O)c3ccncc3)ccc2O1 | 0 | x | x | x | x
C[C@H](CO)N1C[C@H](C)[C@@H](CN(C)C(=O)C2CCCCC2)OCCCC[C@H](C)Oc2ccc(NC(=O)Nc3ccc4c(c3)OCO4)cc2C1=O | 0 | x | x | x | x

Bioassay records: PubChem BioAssay, several laboratories
